Test results published in PubChem BioAssay.
Active and inactive are the calls of the source.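 The calls were made as follows, unless noted: active = potentiation averaged over duplicate wells exceeding buffer-only control mean by more than 3 SD; inactive = the rest.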

Key:
[1] = nonspecific flux increase, KCNQ1-free cells – parental CHO cells, counter-screen for KCNQ1 potentiator project (AID 493006;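 active = duplicate-averaged activation above buffer control mean plus 5 SD of those controls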;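 as to activation: fluorescence ratio of max minus min over baseline after K+ and Tl+ depolarization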); details: parental CHO-K1 cells, FluxOR thallium flux, at 10 µM; stronger effect = higher value
Procedure, shortened: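 Benchmarks – buffer and R-L3 controls · Assay system – untransfected host CHO-K1 cells with FluxOR thallium dye · Measure – fluorescence change ratio scaled 0% buffer, 100% R-L3 · Technique – kinetic thallium-flux fluorescence · Timing – overnight 37 °C plating, 90 min RT dye, 20 min compound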

[2] = target: Potassium voltage-gated channel subfamily KQT member 1 (Homo sapiens) (UniProt P51787); assay: enhancement of KCNQ1 channel thallium flux – FluxOR thallium flux, CHO cells, duplicates, confirmation (AID 493007); details: KCNQ1 cell line, FluxOR thallium flux fluorescence, at 10 µM; stronger effect = higher value, % of reference activator effect, buffer zero;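 as to outcome: cells depolarized by a potassium plus thallium sulfate stimulus after compound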
Chain of Potassium voltage-gated channel subfamily KQT member 1 (Homo sapiens) (P51787 whole entry, looked up): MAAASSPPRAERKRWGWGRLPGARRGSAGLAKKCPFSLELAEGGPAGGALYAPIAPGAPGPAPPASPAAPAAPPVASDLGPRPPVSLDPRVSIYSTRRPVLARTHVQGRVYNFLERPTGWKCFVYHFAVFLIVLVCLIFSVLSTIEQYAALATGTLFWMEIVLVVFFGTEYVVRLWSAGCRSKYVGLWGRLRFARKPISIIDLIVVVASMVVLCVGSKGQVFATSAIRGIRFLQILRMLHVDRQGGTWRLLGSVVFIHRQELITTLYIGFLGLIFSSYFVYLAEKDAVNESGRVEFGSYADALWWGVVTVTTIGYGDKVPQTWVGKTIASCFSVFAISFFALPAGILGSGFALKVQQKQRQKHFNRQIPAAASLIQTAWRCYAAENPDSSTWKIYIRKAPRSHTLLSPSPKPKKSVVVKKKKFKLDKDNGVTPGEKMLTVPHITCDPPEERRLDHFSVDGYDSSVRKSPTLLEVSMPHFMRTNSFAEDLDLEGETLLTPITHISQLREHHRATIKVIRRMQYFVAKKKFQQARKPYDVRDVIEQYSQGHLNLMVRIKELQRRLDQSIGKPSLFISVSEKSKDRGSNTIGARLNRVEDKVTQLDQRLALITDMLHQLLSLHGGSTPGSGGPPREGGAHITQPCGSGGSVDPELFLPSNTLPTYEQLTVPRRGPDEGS
Procedure, shortened: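 Material: CHO cells stably expressing the KCNQ1 potassium channel / Times: dye 90 min then compound 20 min, both at room temperature / Detection: kinetic thallium influx fluorescence with FluxOR dye, 10 s baseline, 110 s post-stimulus / Benchmarks: buffer-only wells as 0% and R-L3 activator as 100% / Replicates: each compound tested in duplicate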

[3] = target: Potassium voltage-gated channel subfamily KQT member 2 (Rattus norvegicus) (UniProt O88943); assay: KCNQ2 thallium flux enhancement – KCNQ2-CHO-K1 cells, selectivity assay for KCNQ1 potentiator project (AID 493009;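 active = mean duplicate potentiation above the buffer control mean plus 5 SD of buffer wells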;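 also: assay conditions were tuned for KCNQ1 rather than KCNQ2 modulators; signal is max minus min fluorescence divided by baseline after thallium stimulus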); details: FluxOR thallium flux fluorescence, at 10 µM; stronger effect = higher value, scaled: buffer 0, activator control 100
Chain of Potassium voltage-gated channel subfamily KQT member 2 (Rattus norvegicus) (O88943 whole entry, looked up): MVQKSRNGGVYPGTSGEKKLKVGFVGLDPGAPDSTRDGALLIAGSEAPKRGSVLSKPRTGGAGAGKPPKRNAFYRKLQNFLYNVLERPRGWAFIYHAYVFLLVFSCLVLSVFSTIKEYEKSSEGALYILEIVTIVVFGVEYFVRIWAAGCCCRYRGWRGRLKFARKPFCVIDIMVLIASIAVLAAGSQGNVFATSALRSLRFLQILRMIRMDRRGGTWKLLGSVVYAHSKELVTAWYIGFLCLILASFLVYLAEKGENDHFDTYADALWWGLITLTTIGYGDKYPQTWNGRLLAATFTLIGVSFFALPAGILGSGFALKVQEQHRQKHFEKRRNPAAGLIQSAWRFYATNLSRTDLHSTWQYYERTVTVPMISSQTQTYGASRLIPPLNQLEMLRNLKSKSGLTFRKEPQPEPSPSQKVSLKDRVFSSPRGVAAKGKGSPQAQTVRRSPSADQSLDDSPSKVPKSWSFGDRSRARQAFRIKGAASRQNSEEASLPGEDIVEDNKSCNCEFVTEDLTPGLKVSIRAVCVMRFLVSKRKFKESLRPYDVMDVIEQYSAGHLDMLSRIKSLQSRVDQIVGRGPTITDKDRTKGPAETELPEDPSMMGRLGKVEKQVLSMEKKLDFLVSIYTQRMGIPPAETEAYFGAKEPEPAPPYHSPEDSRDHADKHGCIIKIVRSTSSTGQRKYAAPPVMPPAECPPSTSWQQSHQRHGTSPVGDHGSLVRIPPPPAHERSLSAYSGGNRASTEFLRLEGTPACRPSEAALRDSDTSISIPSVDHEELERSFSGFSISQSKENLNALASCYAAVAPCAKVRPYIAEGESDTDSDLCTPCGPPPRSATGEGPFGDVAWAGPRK

[4] = target: Potassium voltage-gated channel subfamily KQT member 1 (Homo sapiens) (UniProt P51787); assay: KCNQ1 activators by electrophysiology – IonWorks patch clamp, KCNQ1-CHO cells, orthogonal assay for KCNQ1 potentiator project, confirmation (AID 493184;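 active = current rise at least 3 SD above the untreated control mean in each of two repeat wells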); details: automated patch clamp current, at 10 µM; stronger effect = higher value
Procedure, shortened: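 Probe or stimulus: depolarizing pulse to +40 mV from -90 mV; Material: CHO cells carrying KCNQ1; Compound: one dose, 10 µM final; Signal: automated voltage clamp, amphotericin B perforated patch; Read-out basis: percent current increase versus pre-compound level; Buffer or medium: pH 7.4 external bath; Replication: duplicates.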

CC(C)NC(=O)/C(=C/c1cn(-c2ccccc2)nc1-c1cccc([N+](=O)[O-])c1)NC(=O)c1ccccc1
inactive: outcome [1] | outcome [2] | outcome [3] | outcome [4]

CCOC(=O)c1nnn(CC(=O)Nc2cc(Cl)ccc2C)c1C(=O)OCC
active: activation [1] 164% | potentiation [2] 33%
inactive: outcome [3] | outcome [4]

CN1CCN(c2ccccc2NC(=S)NC(=O)c2cc3ccccc3o2)CC1
inactive: outcome [1] | outcome [2] | outcome [3] | outcome [4]

Cc1ccc(-c2nc(N)s[n+]2-c2ccccc2)cc1
active: activation [1] 187% | potentiation [2] 157% | potentiation [3] 155%
inactive: outcome [4]

COC(=O)c1ccc(CSc2ncnc3sc(C)c(C)c23)o1
inactive: outcome [4]
active: activation [1] 155% | potentiation [2] 24% | potentiation [3] 163%

COc1cccc2sc(Nc3nnc(-c4cccs4)o3)nc12
active: activation [1] 396% | potentiation [2] 250% | potentiation [3] 424%
inactive: outcome [4]

COCCOC(=O)N/C=C\c1nc2ccccc2c(=O)[nH]1
inactive: outcome [1] | outcome [2] | outcome [3] | outcome [4]

COC(=O)c1ccc(CNC(=O)c2ccc(COc3ccccc3)cc2)cc1
inactive: outcome [1] | outcome [2] | outcome [3] | outcome [4]

O=C(O)CSc1c2c(nc3cc(C(=O)Nc4cccc(C(F)(F)F)c4)ccc13)CCC2
inactive: outcome [1] | outcome [2] | outcome [3] | outcome [4]

CC(=O)Nc1ccc(NC(=O)c2cccc(C(=O)OC(C)C)n2)cc1
inactive: outcome [1] | outcome [2] | outcome [3] | outcome [4]

COc1ccc(CCNC(=O)CC(=O)N/N=C/c2ccc(Br)cc2)cc1OC
inactive: outcome [1] | outcome [2] | outcome [3] | outcome [4]

CCOC(=O)Cc1csc(NC(=O)CSc2nnnn2-c2ccc(C)cc2C)n1
inactive: outcome [1] | outcome [2] | outcome [3] | outcome [4]

O=c1[nH]c2ccc(Cl)cc2c(-c2ccccc2)c1N1CCN(CCO)CC1
inactive: outcome [1] | outcome [2] | outcome [3] | outcome [4]

CN1CCN(CC/C=C2/c3ccccc3Sc3ccc(S(=O)(=O)N(C)C)cc32)CC1
inactive: outcome [1] | outcome [2] | outcome [3] | outcome [4]

CCCCCCCN1N=C(C)C(C(=O)c2ccccc2)C1=O (stereo not given)
inactive: outcome [1] | outcome [2] | outcome [3] | outcome [4]

Cc1ccc(C(C#N)c2ccc3c(C(F)(F)F)cc(C(F)(F)F)nc3n2)cc1 (stereo not given)
inactive: outcome [4]
active: activation [1] 150% | potentiation [2] 114% | potentiation [3] 222%

CC(=O)N1CCN=C1SCc1ccc(F)cc1
inactive: outcome [4]
active: activation [1] 355% | potentiation [2] 120% | potentiation [3] 329%

COc1ccc([N+](=O)[O-])cc1NC(=O)c1cccnc1
inactive: outcome [1] | outcome [2] | outcome [3] | outcome [4]

CCOC(=O)CC1=NS(=O)(=O)c2ccccc2N1
inactive: outcome [1] | outcome [2] | outcome [3] | outcome [4]

CCCC(=O)Nc1cc(Cl)ccc1N1CCN(C(=O)CC)CC1
inactive: outcome [1] | outcome [2] | outcome [3] | outcome [4]

CC(=O)OC1OCCOC1NC(=S)Nc1ccc(C)cc1 (stereo not given)
inactive: outcome [1] | outcome [2] | outcome [3] | outcome [4]

O=C(Nc1ccccc1F)C1C2C=CC3(O2)C1C(=O)N(c1cccnc1)C3C(=O)NC1CCCCC1 (stereo not given)
inactive: outcome [1] | outcome [2] | outcome [3] | outcome [4]

CCCc1cc(=O)n2[nH]cc(-c3ccc(Cl)cc3)c2n1
active: activation [1] 168% | potentiation [2] 36% | potentiation [3] 164%
inactive: outcome [4]

Cc1cc(C)n(/N=C/c2cc(Cl)cc(Cl)c2O)c(=O)c1
inactive: outcome [1] | outcome [2] | outcome [3] | outcome [4]

CSc1nc(C)c2c(n1)N(c1ccc(C(C)C)cc1)CC2
inactive: outcome [1] | outcome [2] | outcome [3] | outcome [4]

CCOC(=O)CSc1nc2ccccc2c(=O)n1-c1ccc(C)cn1
inactive: outcome [1] | outcome [2] | outcome [3] | outcome [4]

COc1cccc(Oc2cnc(N)nc2-c2ccc(OC)cc2O)c1
inactive: outcome [1] | outcome [2] | outcome [3] | outcome [4]

Cc1ccc(C)c(/C=C/C(=O)c2ccccc(=O)c2O)c1
inactive: outcome [4]
active: activation [1] 194% | potentiation [2] 118% | potentiation [3] 333%

O=C(C1CCN(Cc2ccccc2)CC1)N1CCN(C/C=C/c2ccccc2)CC1
inactive: outcome [1] | outcome [2] | outcome [3] | outcome [4]

CCOc1ccccc1NC(=O)C(=O)CC(=O)c1ccc(OC)cc1
active: activation [1] 164% | potentiation [2] 64.5% | potentiation [3] 216%
inactive: outcome [4]

O=C(NC(=S)N1CCCCCC1)c1ccccc1
inactive: outcome [1] | outcome [2] | outcome [3] | outcome [4]

Cc1ccccc1CC(=O)NC1CCN(Cc2ccccc2)CC1
inactive: outcome [1] | outcome [2] | outcome [3] | outcome [4]

C/C(=N\NC(=S)Nc1cccc(C)c1)c1cc2ccccc2o1
active: activation [1] 159% | potentiation [2] 60% | potentiation [3] 172%
inactive: outcome [4]

OC(CON=C1c2ccccc2-c2ccccc21)CN1CCNCC1 (stereo not given)
inactive: outcome [1] | outcome [2] | outcome [3] | outcome [4]

CCC(C)(C)NC(=O)C(c1ccncc1)N(Cc1cccs1)C(=O)Cn1nnc2ccccc21 (stereo not given)
inactive: outcome [1] | outcome [2] | outcome [3] | outcome [4]

O=C(Nc1nc(=O)c2ccccc2s1)c1ccc(F)cc1
inactive: outcome [1] | outcome [2] | outcome [4]
active: potentiation [3] 152%

Cc1ccc(C)c(NC(=S)NNC(=O)c2cc3c(s2)CCC(C)C3)c1 (stereo not given)
active: activation [1] 192% | potentiation [2] 48.5% | potentiation [3] 237%
inactive: outcome [4]

CCC(C)NC(=O)c1cc(Cl)c(NC(=O)C2=C(C)OCCS2)cc1OC (stereo not given)
inactive: outcome [1] | outcome [2] | outcome [3] | outcome [4]

COc1ccccc1CNC(=O)c1oc2ccc(S(=O)(=O)N3CCOCC3)cc2c1C
inactive: outcome [1] | outcome [2] | outcome [3] | outcome [4]

COc1cc(/C=N/NC(=O)c2ccoc2C)ccc1OCCN1CCCCC1
inactive: outcome [1] | outcome [3] | outcome [4]
active: potentiation [2] 23.5%

CCOC(=O)C(=NCC1CCCO1)NNc1ccccc1Cl (stereo not given)
inactive: outcome [1] | outcome [2] | outcome [3] | outcome [4]

COC(=O)CCCC[C@@H]1SC[C@@H](NC(=O)OC)[C@@H]1NC(=O)OC
inactive: outcome [1] | outcome [2] | outcome [3] | outcome [4]

Cc1nc2ccccn2c1C(=O)N/N=C/c1ccccc1
inactive: outcome [1] | outcome [2] | outcome [3] | outcome [4]

Cc1ccc(Nc2c([N+](=O)[O-])ccc3nonc23)c(C)c1
inactive: outcome [1] | outcome [2] | outcome [3] | outcome [4]

O=C(NN=C1c2ccccc2-c2ccccc21)c1ccccc1Br
inactive: outcome [1] | outcome [3] | outcome [4]
active: potentiation [2] 37%

O=C1N(Cc2ccc(F)cc2)CCN1c1ccc(F)cc1
inactive: outcome [4]
active: activation [1] 149% | potentiation [2] 22% | potentiation [3] 144%

CCOC(=O)c1ccccc1NC(=O)CSc1nc2ccccc2n1CC(=O)N1CCCC1
inactive: outcome [1] | outcome [2] | outcome [3] | outcome [4]

COc1ccc(-n2c(C)cc(C(=O)CCl)c2C)cc1
inactive: outcome [1] | outcome [2] | outcome [3] | outcome [4]

O=C(COc1ncnc2ccc(Br)cc12)Nc1ccc(N2CCOCC2)cc1
inactive: outcome [1] | outcome [2] | outcome [3] | outcome [4]

CCOC(=O)Cn1nc(-c2ccc(F)cc2)cc(Cc2ccccc2)c1=O
inactive: outcome [1] | outcome [2] | outcome [3] | outcome [4]

CCc1ccc(NC(=O)C(=O)NNC(=O)c2ccc(OC)cc2)cc1
active: activation [1] 326% | potentiation [2] 149% | potentiation [3] 367%
inactive: outcome [4]

COc1ccc(N2CCN(S(=O)(=O)c3ccc(OC)c(C(=O)N4CCCCC4)c3)CC2)cc1
inactive: outcome [1] | outcome [2] | outcome [3] | outcome [4]

C/C(=N\NC(=O)C(C)Sc1ccccc1)c1ccc([N+](=O)[O-])cc1 (stereo not given)
inactive: outcome [1] | outcome [2] | outcome [3] | outcome [4]

CN1CCN(C=Nc2nc3ccccc3nc2N2CCCC2)CC1
inactive: outcome [1] | outcome [2] | outcome [3] | outcome [4]

COc1ccc(C(=O)CSc2nnc(NC(=O)C3CC(=O)N(c4cccc(OC)c4)C3)s2)cc1 (stereo not given)
inactive: outcome [1] | outcome [2] | outcome [3] | outcome [4]

CCOC(=O)c1sc2nc(C)nc(SCC(=O)N(C)C3CCS(=O)(=O)C3)c2c1C (stereo not given)
active: potentiation [2] 17.5% | potentiation [3] 142%
inactive: outcome [1] | outcome [4]

CCOC(=O)c1c(NC(=S)NCc2ccccc2)sc2c1CCN(C(=O)OCC)C2
inactive: outcome [1] | outcome [2] | outcome [3] | outcome [4]

COc1cc(C2C(C#N)=C(N)Oc3cc(O)ccc32)cc2c1OCO2 (stereo not given)
inactive: outcome [1] | outcome [2] | outcome [3] | outcome [4]

CC(=O)NC(C1C(=O)CC(C)(C)CC1=O)(C(F)(F)F)C(F)(F)F
inactive: outcome [1] | outcome [2] | outcome [3] | outcome [4]

O=C(/C=C/c1ccccc1Cl)c1ccccc(=O)c1O
active: activation [1] 214% | potentiation [2] 134% | potentiation [3] 374%
inactive: outcome [4]
